# Data as given in ChEMBL document CHEMBL4196192, “MEPicides: α,β-Unsaturated Fosmidomycin Analogues as DXR Inhibitors against Malaria” (J Med Chem, 2018).
# Activity calls are given as the source filed them. The rule behind the calls is not given here.
# Experiments:
# [1] = target: T1, 1-deoxy-D-xylulose 5-phosphate reductoisomerase, apicoplastic (Plasmodium falciparum (isolate 3D7)) (UniProt Q8IKG4); test: Inhibition of Plasmodium falciparum DXR assessed as reduction in NADPH oxidation at 100 uM in presence of DOXP by UV-visible spectrophotometry
# T1 sequence (whole entry): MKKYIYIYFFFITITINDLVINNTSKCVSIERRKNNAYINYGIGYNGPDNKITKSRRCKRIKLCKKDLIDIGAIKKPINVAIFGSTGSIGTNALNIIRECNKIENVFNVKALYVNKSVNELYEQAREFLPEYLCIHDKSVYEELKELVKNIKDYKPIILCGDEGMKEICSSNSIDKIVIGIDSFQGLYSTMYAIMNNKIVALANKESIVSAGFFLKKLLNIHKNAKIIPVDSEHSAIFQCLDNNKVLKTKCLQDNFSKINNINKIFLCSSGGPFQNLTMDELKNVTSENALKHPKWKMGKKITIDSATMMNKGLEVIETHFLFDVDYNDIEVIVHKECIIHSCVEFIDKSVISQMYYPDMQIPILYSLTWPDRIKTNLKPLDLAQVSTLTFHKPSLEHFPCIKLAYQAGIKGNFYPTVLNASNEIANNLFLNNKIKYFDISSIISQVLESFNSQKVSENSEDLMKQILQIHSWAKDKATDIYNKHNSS
# Summary of the method: (§1)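 Recombinant P. falciparum DXR (0.86 μM) in 100 mM Tris pH 7.8, 25 mM MgCl2, 150 μM NADPH, at 37 °C; inhibitor at a single 100 μM; reaction started with 144 μM DOXP; NADPH oxidation followed at 340 nm by UV-vis spectrophotometry; percent remaining activity; duplicate.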
# [2] = system: Plasmodium falciparum; test: Growth inhibition of Plasmodium falciparum 3D7 asynchronous cultures by PicoGreen dye based assay; format: functional, organism-based
# [3] = system: Plasmodium falciparum; test: Growth inhibition of Plasmodium falciparum containing had1 mutation at 0.01 to 100 uM by PicoGreen dye based assay; format: functional, organism-based
# [4] = target: T1, 1-deoxy-D-xylulose 5-phosphate reductoisomerase, apicoplastic (Plasmodium falciparum (isolate 3D7)); test: Inhibition of Plasmodium falciparum DXR assessed as remaining enzyme activity by measuring NADPH oxidation at 100 uM in presence of DOXP by UV-visible spectrophotometry; summary of the method: as §1
# [5] = target: T2, 1-deoxy-D-xylulose 5-phosphate reductoisomerase, apicoplastic (Plasmodium falciparum (isolate 3D7), UniProt Q8IKG4); test: Inhibition of Plasmodium falciparum DXR
# T2 sequence (Q8IKG4 whole entry): T1 sequence (whole entry)
# Summary of the method: (§2)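 Recombinant P. falciparum DXR (0.86 μM) in 100 mM Tris pH 7.8, 25 mM MgCl2 and 150 μM NADPH at 37 °C. Reaction started with 144 μM DOXP. NADPH oxidation followed at 340 nm by UV–visible spectrophotometry. Compounds were screened first at a single 100 μM concentration as percent remaining activity. Assays were run in duplicate.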
# [6] = target: T2, 1-deoxy-D-xylulose 5-phosphate reductoisomerase, apicoplastic; test: Inhibition of Plasmodium falciparum DXR assessed as reduction in NADPH oxidation in presence of DOXP by UV-visible spectrophotometry; summary of the method: as §2
# [7] = system: Plasmodium falciparum; test: Growth inhibition of Plasmodium falciparum; format: functional, organism-based
# [8] = system: Plasmodium berghei; test: (§3) Antimalarial activity against luciferase-expressing Plasmodium berghei ANKA infected in Swiss Webster mouse assessed as reduction in parasitemia at 20 mg/kg, ip administered daily for 5 days starting from 2 days post infection by luciferase-luciferin based reporter assay; format: functional, organism-based
# [9] = target: T1, 1-deoxy-D-xylulose 5-phosphate reductoisomerase, apicoplastic (Plasmodium falciparum (isolate 3D7)); test: Inhibition of DXR in Plasmodium falciparum 3D7 assessed as reduction in MEcPP levels at 5 times growth inhibitory IC50 incubated for 10 hrs by LC-MS/MS method
# [10] = system: Mus musculus; test: Toxicity in luciferase-expressing Plasmodium berghei ANKA infected Swiss Webster mouse assessed as induction of adverse events at 20 mg/kg, ip administered daily for 5 days starting from 2 days post infection; format: organism-based; details: in vivo
# Summary of the method: (§4)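 Female Swiss Webster mice (25–30 g) infected ip with 10^3 luciferase-expressing P. berghei, then given ip doses daily for 5 days from day 2 in 2% methylcellulose/0.5% Tween 80 vehicle, groups of five; mice observed for adverse effects over the dosing period.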
# [11] = system: Plasmodium falciparum; test: Effect on DXR protein level in Plasmodium falciparum 3D7 at 5 times growth inhibitory IC50 incubated for 10 hrs by LC-MS/MS method; format: organism-based
# [12] = target: T1, 1-deoxy-D-xylulose 5-phosphate reductoisomerase, apicoplastic (Plasmodium falciparum (isolate 3D7)); test: Inhibition of DXR in Plasmodium falciparum 3D7 assessed as reduction in MEP levels at 5 times growth inhibitory IC50 incubated for 10 hrs by LC-MS/MS method
# [13] = system: Plasmodium falciparum; test: Growth inhibition of Plasmodium falciparum 3D7 asynchronous cultures at 0.01 to 100 uM incubated for 72 hrs in presence of excess IPP by PicoGreen dye based assay; format: functional, organism-based
# [14] = target: T1, 1-deoxy-D-xylulose 5-phosphate reductoisomerase, apicoplastic (Plasmodium falciparum (isolate 3D7)); test: Inhibition of DXR in Plasmodium falciparum 3D7 assessed as reduction in CDP-ME levels at 5 times growth inhibitory IC50 incubated for 10 hrs by LC-MS/MS method
# [15] = system: Plasmodium berghei; test: as §3, with “parasitemia by measuring reduction in luciferin signal intensity” for “parasitemia”, “assay relative to untreated control” for “assay”; format: functional
# [16] = system: HepG2; test: Cytotoxicity in human HepG2 cells; format: cell-based
# [17] = Half life in mouse plasma; format: ADME, cell-free
# [18] = system: Plasmodium berghei; test: as §3, with “parasitemia by measuring reduction in luciferin signal intensity” for “parasitemia”, “50” for “20”, “assay relative to untreated control” for “assay”; format: functional, organism-based
# [19] = system: Mus musculus; test: Toxicity in luciferase-expressing Plasmodium berghei ANKA infected Swiss Webster mouse assessed as induction of adverse events at 50 mg/kg, ip administered daily for 5 days starting from 2 days post infection; format: organism-based; details: in vivo; summary of the method: as §4
# [20] = system: Plasmodium falciparum; test: Growth inhibition of Plasmodium falciparum containing had1 mutation expressing GFP-HAD1 by PicoGreen dye based assay; format: functional, organism-based
# [21] = system: Plasmodium falciparum; test: Resistance index, ratio of IC50 for Plasmodium falciparum containing had1 mutation to IC50 for growth inhibition of wild type Plasmodium falciparum 3D7 asynchronous cultures; format: functional
# [22] = Selectivity index, ratio of IC50 for cytotoxicity in human HepG2 cells to IC50 for growth inhibition of Plasmodium falciparum 3D7 asynchronous cultures; format: toxicity, cell-based; details: read-out: Ratio IC50
# [23] = Half life in mouse liver microsomes; format: ADME, microsome
smiles,measurement,setting,value
COC(=O)N(O)C/C=C/P(=O)(O)O,inhibition,[1],> 75%
same,IC50,[2],28600 nM
CC(=O)N(C/C=C/P(=O)(O)O)OCc1ccc(C(C)C)cc1,inhibition,[1],> 75%
same,IC50,[2],1100 nM
same,growth inhibition (GI),[3],inactive
O=C(N(O)C/C=C/P(=O)(O)O)C(F)(F)F,inhibition,[1],> 75%
same,Activity,[4],37%
same,IC50,[2],113000 nM
CC(=O)N(C/C=C/P(=O)(O)O)OCc1ccc(-c2ccccc2)cc1,inhibition,[1],> 75%
same,IC50,[2],2300 nM
CC(=O)N(C/C=C/P(=O)(OCOC(=O)C(C)(C)C)OCOC(=O)C(C)(C)C)OCc1ccc(-c2ccccc2)cc1,IC50,[2],44100 nM
CC(=O)N(O)CCCP(=O)(O)O,inhibition,[1],> 75%
same,IC50,[5],24 nM
same,IC50,[2],511 nM
same,IC50,[6],23 nM
same,IC50,[7],90 to 350 nM
O=CN(O)CCCP(=O)(O)O [FOSMIDOMYCIN SODIUM],inhibition,[1],> 75%
same,IC50,[2],1090 nM
same,IC50,[7],90 to 350 nM
CC(=O)N(C/C=C/P(=O)(O)O)OCc1ccc2ccccc2c1,inhibition,[1],> 75%
same,Activity,[4],25%
same,IC50,[2],26100 nM
CC(=O)N(C/C=C/P(=O)(OCOC(=O)C(C)(C)C)OCOC(=O)C(C)(C)C)OCc1ccc(C(C)C)cc1,IC50,[2],55200 nM
CC(=O)N(O)C/C=C/P(=O)(OCOC(=O)C(C)(C)C)OCOC(=O)C(C)(C)C,IC50,[2],18 nM
CC(C)(C)C(=O)OCOP(=O)(/C=C/CN(O)C(=O)C(F)(F)F)OCOC(=O)C(C)(C)C,IC50,[2],14300 nM
CC(=O)N(O)C/C=C/P(=O)(O)O,inhibition,[1],> 75%
same,IC50,[2],202 nM
same,IC50,[6],206 nM
CCN(CC)CCCC(C)Nc1ccnc2cc(Cl)ccc12 (configuration not stated),Activity,[8],Active
CC(C)(C)C(=O)OCOP(=O)(/C=C/CN(O)C=O)OCOC(=O)C(C)(C)C,inhibition,[9],Active
same,IC50,[2],13 nM
same,Activity,[10],Non-Toxic
same,Activity,[11],Non-Toxic
same,inhibition,[12],Active
same,growth inhibition (GI),[13],inactive
same,inhibition,[14],Active
same,log(activity),[15],3
same,IC50,[16],> 50000 nM
same,t1/2,[17],< 0.083 h
same,Activity,[18],Active
same,Activity,[19],Non-Toxic
same,growth inhibition (GI),[20],Active
CC(=O)N(CCCP(=O)(OCOC(=O)C(C)(C)C)OCOC(=O)C(C)(C)C)OCc1ccc2ccccc2c1,IC50,[7],33200 nM
CC(=O)N(C/C=C/P(=O)(O)O)OC(C)c1ccccc1 (configuration not stated),inhibition,[1],> 75%
same,IC50,[2],1200 nM
O=CN(O)C/C=C/P(=O)([O-])O.[Na+],Ratio IC50,[21],3.4
same,inhibition,[1],> 75%
same,IC50,[2],19 nM
same,selectivity ratio,[22],2630
same,growth inhibition (GI),[13],inactive
same,IC50,[16],> 50000 nM
same,t1/2,[23],> 1 h
same,t1/2,[17],> 2 h
same,growth inhibition (GI),[20],Active
COC(=O)N(O)C/C=C/P(=O)(OCOC(=O)C(C)(C)C)OCOC(=O)C(C)(C)C,IC50,[2],23700 nM
CC(=O)N(C/C=C/P(=O)(OCOC(=O)C(C)(C)C)OCOC(=O)C(C)(C)C)OCc1ccc2ccccc2c1,IC50,[2],50500 nM
C[C@@H]1CC[C@H]2[C@@H](C)C(=O)O[C@@H]3O[C@@]4(C)CC[C@@H]1[C@]32OO4 [ARTEMISININ],IC50,[2],10.4 nM
